Experimental data from ChEMBL document CHEMBL3259739, “Synthesis and structure-activity relationship of trisubstituted thiazoles as Cdc7 kinase inhibitors” (Eur J Med Chem, 2014).

What was measured:
[1] = molecular target: T1, CDC7/DBF4 (Cell division cycle 7-related protein kinase/Activator of S phase kinase) (Homo sapiens, UniProt O00311); experiment: Inhibition of Cdc7/Dbf4 in human HCT116 cells assessed as reduction of MCM2 phosphorylation after 14 hrs; type: cell-based, HCT-116
Summary of the method: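 HCT-116 cells were exposed to inhibitor across a 22-point dose response for 14 h. They were then immunostained for phospho-serine MCM2 using an Alexa Fluor 488 secondary, with a Hoechst nuclear counterstain. The percentage of cells with phospho-MCM2 signal above a threshold was scored by high-content imaging, and IC50 values were derived from that.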

[2] = molecular target: Ephrin type-A receptor 4 (Homo sapiens) (UniProt P54764); experiment: Inhibition of EPHA4 (unknown origin) at 1 uM relative to control; values are per cent of control
Ephrin type-A receptor 4 (Homo sapiens), sequence (P54764 whole entry): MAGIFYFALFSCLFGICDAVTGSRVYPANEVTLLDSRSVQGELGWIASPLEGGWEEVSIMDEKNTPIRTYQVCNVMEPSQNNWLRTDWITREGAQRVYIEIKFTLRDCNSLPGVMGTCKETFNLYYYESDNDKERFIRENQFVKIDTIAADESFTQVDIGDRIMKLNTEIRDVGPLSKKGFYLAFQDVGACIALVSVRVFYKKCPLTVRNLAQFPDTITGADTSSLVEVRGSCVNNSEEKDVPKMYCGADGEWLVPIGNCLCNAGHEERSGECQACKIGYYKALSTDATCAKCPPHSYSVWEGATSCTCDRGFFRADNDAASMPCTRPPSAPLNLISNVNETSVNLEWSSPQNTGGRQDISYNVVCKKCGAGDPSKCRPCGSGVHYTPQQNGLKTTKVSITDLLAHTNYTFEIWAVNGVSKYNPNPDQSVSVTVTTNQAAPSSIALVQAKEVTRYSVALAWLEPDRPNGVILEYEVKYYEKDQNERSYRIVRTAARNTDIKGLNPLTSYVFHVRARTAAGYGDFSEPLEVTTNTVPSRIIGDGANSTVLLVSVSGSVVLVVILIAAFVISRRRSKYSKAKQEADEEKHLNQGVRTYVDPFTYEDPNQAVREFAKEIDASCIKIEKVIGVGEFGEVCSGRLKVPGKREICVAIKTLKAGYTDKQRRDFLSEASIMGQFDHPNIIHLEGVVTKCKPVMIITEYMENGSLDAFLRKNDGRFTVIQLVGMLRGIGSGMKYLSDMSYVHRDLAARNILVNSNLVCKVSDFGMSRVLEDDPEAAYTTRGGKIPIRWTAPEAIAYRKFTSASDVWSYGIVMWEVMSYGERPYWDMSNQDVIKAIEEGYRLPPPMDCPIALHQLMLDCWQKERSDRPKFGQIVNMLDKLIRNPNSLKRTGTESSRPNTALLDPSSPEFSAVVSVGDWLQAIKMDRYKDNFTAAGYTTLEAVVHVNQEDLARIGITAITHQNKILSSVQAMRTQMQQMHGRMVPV

[3] = molecular target: Vascular endothelial growth factor receptor 2 (Homo sapiens) (UniProt P35968); experiment: Inhibition of VEGFR2 (unknown origin) at 1 uM relative to control; conditions: values are per cent of control
Vascular endothelial growth factor receptor 2 (Homo sapiens), sequence (P35968 whole entry): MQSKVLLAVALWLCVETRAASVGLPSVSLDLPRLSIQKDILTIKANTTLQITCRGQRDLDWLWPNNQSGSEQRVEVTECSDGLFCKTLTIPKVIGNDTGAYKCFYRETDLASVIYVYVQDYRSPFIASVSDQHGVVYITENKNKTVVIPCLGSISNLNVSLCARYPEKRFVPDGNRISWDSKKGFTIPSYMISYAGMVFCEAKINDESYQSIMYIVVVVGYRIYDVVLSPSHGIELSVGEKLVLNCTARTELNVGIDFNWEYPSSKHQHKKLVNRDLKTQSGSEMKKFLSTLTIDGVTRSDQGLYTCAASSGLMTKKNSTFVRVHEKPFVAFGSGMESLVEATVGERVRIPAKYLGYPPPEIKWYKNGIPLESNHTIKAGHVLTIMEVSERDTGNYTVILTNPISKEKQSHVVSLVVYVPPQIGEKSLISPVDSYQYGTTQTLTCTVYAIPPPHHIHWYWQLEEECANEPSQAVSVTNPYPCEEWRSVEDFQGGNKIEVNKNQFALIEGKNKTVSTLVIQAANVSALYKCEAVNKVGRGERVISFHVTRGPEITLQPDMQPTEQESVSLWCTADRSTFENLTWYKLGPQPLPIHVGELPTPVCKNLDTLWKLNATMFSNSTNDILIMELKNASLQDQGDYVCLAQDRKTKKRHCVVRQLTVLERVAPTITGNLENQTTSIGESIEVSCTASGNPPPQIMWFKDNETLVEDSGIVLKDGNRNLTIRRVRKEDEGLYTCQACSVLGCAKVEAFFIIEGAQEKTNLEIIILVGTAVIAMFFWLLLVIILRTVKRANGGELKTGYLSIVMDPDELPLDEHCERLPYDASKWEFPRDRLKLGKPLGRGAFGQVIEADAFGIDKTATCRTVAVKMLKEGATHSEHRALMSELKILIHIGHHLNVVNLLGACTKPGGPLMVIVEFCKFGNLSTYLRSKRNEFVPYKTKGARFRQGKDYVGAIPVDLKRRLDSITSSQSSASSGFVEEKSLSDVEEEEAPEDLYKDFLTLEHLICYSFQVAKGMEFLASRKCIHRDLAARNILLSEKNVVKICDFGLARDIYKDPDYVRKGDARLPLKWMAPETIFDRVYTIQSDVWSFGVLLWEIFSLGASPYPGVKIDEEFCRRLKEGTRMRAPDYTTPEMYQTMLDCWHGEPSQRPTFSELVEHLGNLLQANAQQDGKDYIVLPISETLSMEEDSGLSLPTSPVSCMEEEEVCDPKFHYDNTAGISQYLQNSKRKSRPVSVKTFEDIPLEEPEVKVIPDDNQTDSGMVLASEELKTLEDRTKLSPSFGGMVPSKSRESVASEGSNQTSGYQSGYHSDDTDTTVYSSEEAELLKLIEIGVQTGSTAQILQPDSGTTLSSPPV

[4] = molecular target: Tyrosine-protein kinase SYK (Homo sapiens) (UniProt P43405); experiment: Inhibition of SYK (unknown origin) at 1 uM relative to control; conditions: values are per cent of control
[5] = molecular target: MAP kinase-activated protein kinase 2 (Homo sapiens) (UniProt P49137); experiment: Inhibition of MAPKAPK2 (unknown origin) at 1 uM relative to control; values are per cent of control
MAP kinase-activated protein kinase 2 (Homo sapiens), sequence (P49137 whole entry, looked up): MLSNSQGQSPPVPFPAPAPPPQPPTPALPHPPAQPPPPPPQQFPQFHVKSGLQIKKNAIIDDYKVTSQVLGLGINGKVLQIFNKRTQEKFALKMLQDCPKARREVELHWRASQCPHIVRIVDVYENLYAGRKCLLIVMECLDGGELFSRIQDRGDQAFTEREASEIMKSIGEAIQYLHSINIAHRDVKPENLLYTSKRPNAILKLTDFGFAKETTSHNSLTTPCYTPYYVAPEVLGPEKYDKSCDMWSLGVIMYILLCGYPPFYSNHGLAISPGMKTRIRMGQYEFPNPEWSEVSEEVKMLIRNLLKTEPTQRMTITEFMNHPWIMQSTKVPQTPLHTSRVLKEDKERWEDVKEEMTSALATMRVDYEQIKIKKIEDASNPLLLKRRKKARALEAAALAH

[6] = Inhibition of CK1gamma (unknown origin) by TR-FRET assay; parameters: species or system Homo sapiens
Summary of the method: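 CK1 isoform inhibition measured in Lance TR-FRET kinase assays, reported as IC50.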

Casein kinase II = Casein kinase II (Homo sapiens, UniProt P19784+P67870+P68400); experiment: Inhibition of CK2 (unknown origin) by homogeneous time-resolved fluorescence assay; type: protein-complex assay
Summary of the method: (§1)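 Counter-screens by HTRF kinase assays: CDK1/Cyclin B and CDK4/Cyclin D1 in HTRF format, CDK9/Cyclin T1 with a 4eBP1 ULight substrate, and the CK2 tetramer with a TopoII ULight substrate.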

[7] = molecular target: Cyclin-dependent kinase 4/cyclin D1 (Homo sapiens, UniProt P11802); experiment: Inhibition of CDK4/Cyclin-D1 (unknown origin) by homogeneous time-resolved fluorescence assay; type: protein-complex assay; summary of the method: as §1
[8] = molecular target: Mast/stem cell growth factor receptor Kit (Homo sapiens) (UniProt P10721); experiment: Inhibition of KIT (unknown origin) at 1 uM relative to control; values are per cent of control
[9] = molecular target: T2, cGMP-dependent protein kinase 1 (Homo sapiens) (UniProt Q13976); experiment: Inhibition of PRKG1 (unknown origin) at 1 uM relative to control; conditions: values are per cent of control
T2 sequence (whole entry): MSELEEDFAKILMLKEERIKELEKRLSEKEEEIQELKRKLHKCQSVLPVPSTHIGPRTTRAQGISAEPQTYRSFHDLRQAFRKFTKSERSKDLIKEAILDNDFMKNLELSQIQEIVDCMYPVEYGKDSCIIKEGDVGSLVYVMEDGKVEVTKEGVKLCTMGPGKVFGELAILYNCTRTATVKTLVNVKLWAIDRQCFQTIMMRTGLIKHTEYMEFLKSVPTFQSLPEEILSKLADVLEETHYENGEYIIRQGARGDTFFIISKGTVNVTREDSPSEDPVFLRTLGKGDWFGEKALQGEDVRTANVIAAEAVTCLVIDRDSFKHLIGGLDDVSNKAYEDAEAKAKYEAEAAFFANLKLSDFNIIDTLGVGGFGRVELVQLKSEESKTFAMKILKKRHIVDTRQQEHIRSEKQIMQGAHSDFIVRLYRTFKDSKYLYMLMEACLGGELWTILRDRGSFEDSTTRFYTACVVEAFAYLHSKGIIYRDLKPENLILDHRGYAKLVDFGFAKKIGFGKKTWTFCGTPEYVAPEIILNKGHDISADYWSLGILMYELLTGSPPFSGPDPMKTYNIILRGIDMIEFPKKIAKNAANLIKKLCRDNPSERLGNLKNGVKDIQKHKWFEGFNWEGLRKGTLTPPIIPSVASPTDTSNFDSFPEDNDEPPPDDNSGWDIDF

[10] = Intrinsic clearance in mouse liver microsomes at 1 uM after 30 mins by reverse phase HPLC analysis in presence of NADPH; type: ADME; conditions: read-out: CLH
Summary of the method: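 Reactions were stopped with MeCN after 0 or 30 min. Samples were analysed by reverse-phase HPLC–tandem MS to give intrinsic clearance (µl/min/mg).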

[11] = molecular target: Receptor-type tyrosine-protein kinase FLT3 (Homo sapiens) (UniProt P36888); experiment: Inhibition of FLT3 (unknown origin) at 1 uM relative to control; values are per cent of control
Receptor-type tyrosine-protein kinase FLT3 (Homo sapiens), sequence (P36888 whole entry): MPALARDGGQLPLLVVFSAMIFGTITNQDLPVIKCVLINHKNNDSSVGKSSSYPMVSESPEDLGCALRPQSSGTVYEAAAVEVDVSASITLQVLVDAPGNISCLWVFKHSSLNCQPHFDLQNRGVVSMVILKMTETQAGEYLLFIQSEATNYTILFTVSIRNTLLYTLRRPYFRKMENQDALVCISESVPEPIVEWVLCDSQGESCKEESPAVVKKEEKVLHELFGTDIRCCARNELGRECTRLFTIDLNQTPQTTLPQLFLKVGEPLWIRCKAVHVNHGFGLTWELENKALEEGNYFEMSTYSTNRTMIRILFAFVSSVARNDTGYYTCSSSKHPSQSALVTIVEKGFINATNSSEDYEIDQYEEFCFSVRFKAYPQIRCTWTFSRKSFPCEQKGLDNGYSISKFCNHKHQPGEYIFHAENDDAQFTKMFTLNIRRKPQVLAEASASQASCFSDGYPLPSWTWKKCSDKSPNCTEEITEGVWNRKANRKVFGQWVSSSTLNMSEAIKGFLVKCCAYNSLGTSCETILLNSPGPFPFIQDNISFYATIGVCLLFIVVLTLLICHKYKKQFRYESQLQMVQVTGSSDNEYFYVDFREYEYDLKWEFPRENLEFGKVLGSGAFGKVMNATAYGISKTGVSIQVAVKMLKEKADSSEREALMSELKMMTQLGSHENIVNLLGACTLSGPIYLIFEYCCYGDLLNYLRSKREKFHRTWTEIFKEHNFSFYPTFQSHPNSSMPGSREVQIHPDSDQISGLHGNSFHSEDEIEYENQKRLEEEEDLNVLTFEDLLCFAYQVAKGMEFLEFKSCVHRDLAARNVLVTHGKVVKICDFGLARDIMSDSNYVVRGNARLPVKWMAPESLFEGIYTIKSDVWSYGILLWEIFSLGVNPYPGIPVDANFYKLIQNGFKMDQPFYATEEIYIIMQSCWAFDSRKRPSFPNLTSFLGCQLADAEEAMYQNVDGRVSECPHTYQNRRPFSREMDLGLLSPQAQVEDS

[12] = molecular target: T1, CDC7/DBF4 (Cell division cycle 7-related protein kinase/Activator of S phase kinase); experiment: Inhibition of Cdc7/Dbf4 (unknown origin)-mediated phosphorylation of MCM2 by protein-A luminescent proximity homogenous assay; type: protein-complex assay
[13] = molecular target: T3, Dual specificity mitogen-activated protein kinase kinase 5 (Homo sapiens) (UniProt Q13163); experiment: Inhibition of MEK5 (unknown origin) at 1 uM relative to control; values are per cent of control
T3 sequence (whole entry): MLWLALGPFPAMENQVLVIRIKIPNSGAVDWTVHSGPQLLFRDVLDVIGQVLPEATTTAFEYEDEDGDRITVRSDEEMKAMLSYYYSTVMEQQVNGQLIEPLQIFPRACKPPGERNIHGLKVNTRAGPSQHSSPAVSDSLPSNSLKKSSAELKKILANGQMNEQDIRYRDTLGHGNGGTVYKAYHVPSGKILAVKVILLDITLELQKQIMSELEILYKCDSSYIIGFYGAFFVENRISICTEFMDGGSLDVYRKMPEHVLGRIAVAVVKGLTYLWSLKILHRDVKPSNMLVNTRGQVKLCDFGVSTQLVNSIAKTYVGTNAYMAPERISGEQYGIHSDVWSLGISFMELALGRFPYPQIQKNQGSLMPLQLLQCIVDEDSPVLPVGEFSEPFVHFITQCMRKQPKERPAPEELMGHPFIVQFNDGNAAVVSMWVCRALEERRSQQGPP

[14] = molecular target: Serine/threonine-protein kinase/endoribonuclease IRE1 (Homo sapiens) (UniProt O75460); experiment: Inhibition of ERN1 (unknown origin) at 1 uM relative to control; values are per cent of control
Serine/threonine-protein kinase/endoribonuclease IRE1 (Homo sapiens), sequence (O75460 19-977 limits assumed): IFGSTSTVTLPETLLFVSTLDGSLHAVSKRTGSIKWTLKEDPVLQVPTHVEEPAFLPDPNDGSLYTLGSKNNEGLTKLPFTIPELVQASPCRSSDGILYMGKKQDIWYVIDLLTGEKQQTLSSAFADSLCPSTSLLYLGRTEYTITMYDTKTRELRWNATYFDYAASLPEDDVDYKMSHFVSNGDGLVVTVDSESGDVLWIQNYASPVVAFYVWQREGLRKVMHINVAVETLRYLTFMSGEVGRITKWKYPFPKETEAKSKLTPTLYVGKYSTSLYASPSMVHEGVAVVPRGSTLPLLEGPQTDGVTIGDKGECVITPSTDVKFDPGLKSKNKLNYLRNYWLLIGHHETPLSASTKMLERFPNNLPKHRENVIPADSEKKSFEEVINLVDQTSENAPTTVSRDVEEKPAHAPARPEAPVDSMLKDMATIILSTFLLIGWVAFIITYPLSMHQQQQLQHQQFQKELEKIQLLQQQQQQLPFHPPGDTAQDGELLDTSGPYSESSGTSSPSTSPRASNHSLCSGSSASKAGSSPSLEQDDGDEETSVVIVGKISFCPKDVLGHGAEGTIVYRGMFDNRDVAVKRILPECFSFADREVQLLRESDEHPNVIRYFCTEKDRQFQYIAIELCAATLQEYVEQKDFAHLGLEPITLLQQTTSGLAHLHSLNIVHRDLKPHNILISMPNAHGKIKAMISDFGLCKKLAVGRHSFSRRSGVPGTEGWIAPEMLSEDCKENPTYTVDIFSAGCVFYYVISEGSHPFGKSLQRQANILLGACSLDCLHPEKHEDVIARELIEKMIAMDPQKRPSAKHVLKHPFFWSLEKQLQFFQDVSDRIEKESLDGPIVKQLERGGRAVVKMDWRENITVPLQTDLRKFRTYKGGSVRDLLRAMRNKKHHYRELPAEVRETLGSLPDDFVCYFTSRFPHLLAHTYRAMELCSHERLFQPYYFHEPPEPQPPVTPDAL

HCT-116 = experiment: Induction of apoptosis in human HCT116 cells assessed as activation of caspase 3/7; type: functional, cell-based
[15] = molecular target: Dual specificity protein kinase CLK4 (Homo sapiens) (UniProt Q9HAZ1); experiment: Inhibition of CLK4 (unknown origin) at 1 uM relative to control; values are per cent of control
[16] = molecular target: Serine/threonine-protein kinase pim-1 (Homo sapiens, UniProt P11309); experiment: Inhibition of Pim1 (unknown origin) by homogeneous time-resolved fluorescence assay
Serine/threonine-protein kinase pim-1, sequence (P11309 whole entry): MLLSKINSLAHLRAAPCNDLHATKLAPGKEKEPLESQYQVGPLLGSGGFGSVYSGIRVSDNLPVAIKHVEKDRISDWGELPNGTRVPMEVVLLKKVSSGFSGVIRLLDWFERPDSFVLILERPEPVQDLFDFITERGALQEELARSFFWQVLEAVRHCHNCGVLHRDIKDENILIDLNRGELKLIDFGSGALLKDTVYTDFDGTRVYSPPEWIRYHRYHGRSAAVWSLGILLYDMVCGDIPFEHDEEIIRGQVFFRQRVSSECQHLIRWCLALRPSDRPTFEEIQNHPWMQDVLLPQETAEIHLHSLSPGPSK
Summary of the method: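 Pim1 counter-screened biochemically with a homogeneous time-resolved fluorescence (HTRF) kinase assay.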

[17] = molecular target: Insulin-like growth factor 1 receptor (Homo sapiens) (UniProt P08069); experiment: Inhibition of IGF1R (unknown origin) at 1 uM relative to control; values are per cent of control

residual activity [2] [%]	residual binding, % of control [3] [%]	residual binding, % of control [4] [%]	residual activity [5] [%]	residual activity [8] [%]	residual binding, % of control [9] [%]	residual activity [11] [%]	IC50 [12] [nM]	residual activity [13] [%]	residual activity [14] [%]	residual activity [15] [%]	residual activity [17] [%]	Structure (SMILES)	IC50 [1] [nM]	IC50 [6] [nM]	IC50 (Casein kinase II) [nM]	IC50 [7] [nM]	microsomal CLint at 1 µM [10] [µL/min/mg]	IC50 (HCT-116) [nM]	IC50 [16] [nM]
100	92	56	100	78	51	100	6.81	80	32	0	76	COc1ccc(-c2nc(-c3ccnc(N)n3)sc2C(N)=O)c(Cl)c1	862	1900	65000	> 50000	155	> 50000	> 1000
58	74	97	94	100	75	87	323	83	100	92	85	CCOC(=O)c1sc(-c2ccncc2)nc1O							

Structure (SMILES)	residual activity [2] [%]	residual binding, % of control [3] [%]	residual binding, % of control [4] [%]	residual activity [5] [%]	residual activity [8] [%]	residual binding, % of control [9] [%]	residual activity [11] [%]	IC50 [12] [nM]	residual activity [13] [%]	residual activity [14] [%]	residual activity [15] [%]	residual activity [17] [%]	IC50 [1] [nM]	IC50 [6] [nM]	IC50 (Casein kinase II) [nM]	IC50 [7] [nM]	microsomal CLint at 1 µM [10] [µL/min/mg]	IC50 (HCT-116) [nM]	IC50 [16] [nM]
NC(=O)c1sc(-c2ccnc(N)n2)nc1-c1ccc(Cl)cc1Cl	72	56	72	96	75	88	66	3.77	79	100	0	94	501	760	29100	> 50000	57	> 50000	> 1000
